The values that follow come from ChEMBL document CHEMBL4813982, “Novel pyrazolo[4,3-d]pyrimidine microtubule targeting agents (MTAs): Synthesis, structure-activity relationship, in vitro and in vivo evaluation as antitumor agents” (Bioorg Med Chem Lett, 2021).

For one data set, the system named is SNB-75. Briefly: Growth inhibition of human SNB-75 cells incubated for 48 hrs by sulforhodamine B assay. Type of data set: functional. A general note: In SRB staining, fixed cells bind dye roughly in proportion to their protein.
The test system of another data set is EKVX. The experiment in a line: Growth inhibition of human EKVX cells incubated for 48 hrs by sulforhodamine B assay. It counts as functional.
Data set [1] concerns MCF7. The experiment in a line: Potency index, ratio of EC50 of paclitaxel to EC50 of compound for antiproliferative activity against human MCF7 cells. Type of data set: functional.
For a further data set, the system named is SW-620. Briefly: Growth inhibition of human SW-620 cells incubated for 48 hrs by sulforhodamine B assay. It counts as functional.
For another data set, the system named is MDA-MB-435. Briefly: Growth inhibition of human MDA-MB-435 cells incubated for 48 hrs by sulforhodamine B assay. It counts as functional.
The next data set has as its system OVCAR-8. Briefly: Antiproliferative activity against human OVCAR-8 cells. Type of data set: functional, cell-based.
In data set [2] the test system is MCF7. Briefly: Growth inhibition of human MCF7 cells incubated for 48 hrs by sulforhodamine B assay. It counts as functional.
A further data set concerns RXF 393. The experiment in a line: Growth inhibition of human RXF 393 cells incubated for 48 hrs by sulforhodamine B assay. It counts as functional.
Data set [3] is described as follows: Toxicity in athymic mouse xenografted with human MCF7 cells expressing TUBB3 assessed as effect on body weight at 30 mg/kg administered twice in a week. Type of data set: organism-based. The conditions noted are these: in vivo. In outline: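 MCF-7 TUBB3 cells (10^7 in 100 uL Matrigel) implanted into mammary fat pad #4 of 8-week-old female athymic mice. Dosing was 30 mg/kg twice weekly. Body weight was expressed as percent change at day 41 versus starting weight and analysed by one-way ANOVA, n = 8.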
Background: In xenograft studies the graft and the host belong to different species.

For the next data set, the system named is SF-295. The experiment in a line: Growth inhibition of human SF-295 cells incubated for 48 hrs by sulforhodamine B assay. Type of data set: functional.
Another data set concerns 786-0. Briefly: Growth inhibition of human 786-0 cells incubated for 48 hrs by sulforhodamine B assay. It counts as functional.
The next data set has as its system IGROV-1. Briefly: Growth inhibition of human IGROV-1 cells incubated for 48 hrs by sulforhodamine B assay. It counts as functional.
The nature of data set [4]: Resistance ratio of IC50 for antiproliferative activity against human NCI/ADR-RES cells expressing Pgp to IC50 for antiproliferative activity against human OVCAR-8 cells. It counts as functional. In outline:
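Resistance ratio: IC50 in Pgp-overexpressing NCI/ADR-RES cells divided by IC50 in parental OVCAR-8 cells.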

The subject of the next data set is CCRF-CEM. Briefly: Growth inhibition of human CCRF-CEM cells incubated for 48 hrs by sulforhodamine B assay. It counts as functional.
The subject of a further data set is HCC 2998. Briefly: Growth inhibition of human HCC 2998 cells incubated for 48 hrs by sulforhodamine B assay. It counts as functional.
The target of the next data set is Tubulin (Homo sapiens) (UniProt P68371+Q9H4B7+P0DPH7+P68366+Q13509+Q71U36+P04350+Q3ZCM7+P07437+P68363+Q9BQE3+Q6PEY2+Q13885+Q9BVA1+Q9BUF5). Briefly: Inhibition of [3H]colchicine binding to tubulin (unknown origin) at 5 uM relative to control. Type of data set: protein-complex assay.
The subject of a further data set is NCI-H322M. Briefly: Growth inhibition of human NCI-H322M cells incubated for 48 hrs by sulforhodamine B assay. Type of data set: functional.
The test system of a further data set is BT-549. Briefly: Growth inhibition of human BT-549 cells incubated for 48 hrs by sulforhodamine B assay. Type of data set: functional.
The subject of another data set is SF-539. Briefly: Growth inhibition of human SF-539 cells incubated for 48 hrs by sulforhodamine B assay. It counts as functional.
In another data set the test system is NCI-H23. Briefly: Growth inhibition of human NCI-H23 cells incubated for 48 hrs by sulforhodamine B assay. Type of data set: functional.
In the next data set the test system is TK-10. Briefly: Growth inhibition of human TK-10 cells incubated for 48 hrs by sulforhodamine B assay. Type of data set: functional.
The next data set concerns A549. Briefly: Growth inhibition of human A549 cells incubated for 48 hrs by sulforhodamine B assay. It counts as functional.

As to `COc1ccc(N(C)c2nc(Cl)nc3cnn(C)c23)cc1`, the GI50 in the data set on SNB-75 is 10.8 nM; with EKVX it was 15.5 nM; with SW-620, 6.67 nM; in the data set on MDA-MB-435 it was 3.9 nM; with MCF7 [2] it was 10.8 nM; in the data set on RXF 393, 8.75 nM. For the same compound, the GI50 came out at 11.4 nM in the data set on SF-295; 13.2 nM with 786-0; 13.3 nM in the data set on IGROV-1; 9.96 nM in the data set with CCRF-CEM; 23.6 nM in the data set with HCC 2998; 14.1 nM with NCI-H322M. The GI50 with BT-549 is 24.1 nM; with SF-539 it was 8.76 nM; in the data set on NCI-H23, 11.9 nM; in the data set on TK-10, 16.3 nM; in the data set with A549, 12.7 nM. Also, the “Ratio EC50” value in the data set on MCF7 [1] stood at 100. In the data set with OVCAR-8, this compound came in with an IC50 of 9 nM. Further, the Activity result in data set [3] is given as “Non-Toxic”. Also, in data set [4], the “Ratio IC50” value is listed as 0.55. The inhibition at Tubulin (Homo sapiens) was 94%.

What is called GI50 is the concentration at which growth is held to half of that of the control. A high value points to lower sensitivity of the cells. As usually defined, the IC50 is the midpoint of a concentration-inhibition curve. By inhibition is commonly meant how much of the control response was suppressed.
